ChEMBL document CHEMBL4400512, “Searching for new agents active against Candida albicans biofilm: A series of indole derivatives, design, synthesis and biological evaluation” (Eur J Med Chem, 2019)
Values after ≈ are worked out from the molar mass of the structure shown.

Tests used:
Candida albicans [1] = assay: Antibiofilm activity against Candida albicans ATCC 10231 assessed as inhibition of mature biofilm formation by XTT reduction assay; type: functional
In short: (§1)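 Biofilm assay after Pierce et al., with compound applied either during biofilm formation or to 24 h pre-formed (mature) biofilm. Read-out is metabolic activity of cells in the biofilm by XTT reduction. BMIC50 is the lowest concentration giving a 50% drop relative to untreated growth control. Tested in triplicate, at least two experiments on separate dates; median reported.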

Candida albicans [2] = assay: Antibiofilm activity against Candida albicans ATCC 10231 assessed as inhibition of biofilm formation by XTT reduction assay; type: functional; in short: as §1
Candida albicans [3] = assay: Antifungal activity against planktonic form of Candida albicans ATCC 10231 by broth microdilution method; type: organism-based; details: in vitro
In short: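 CLSI M27-A3 broth microdilution. Cells grown on Sabouraud dextrose agar at 35°C for 24 h; final inoculum 1×10^3–5×10^3 cells/mL. Compounds from DMSO stocks, final DMSO below 1%, final range 256–0.25 µg/mL. Controls were DMSO 1% and fluconazole reference. MIC50 is the lowest concentration giving ≥50% growth inhibition. Three independent experiments in duplicate; median reported.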

Candida albicans [4] = assay: Antibiofilm activity against Candida albicans PMC 1042 assessed as inhibition of mature biofilm formation by XTT reduction assay; type: functional
In short: (§2)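 Biofilm method of Pierce et al. Biofilms were treated either during formation or once mature (24 h preformed). Metabolic activity of the cells within the biofilm was read by XTT reduction. BMIC50 is the lowest concentration giving a 50% drop in metabolic activity versus the untreated growth control. At least two experiments on separate dates, triplicate, reported as median.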

Candida albicans [5] = assay: Antibiofilm activity against Candida albicans PMC 1042 assessed as inhibition of biofilm formation by XTT reduction assay; type: functional; in short: as §2
Candida albicans [6] = assay: Antifungal activity against planktonic form of Candida albicans PMC 1042 by broth microdilution method; type: organism-based; details: in vitro
In short: (§3)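 Broth microdilution per CLSI M27-A3 and M27-S4. Strains were grown on Sabouraud dextrose agar at 35°C for 24 h. Final inoculum 1×10^3–5×10^3 cells/mL. Compounds were dissolved in DMSO (final <1%); 1% DMSO served as control. Final range 256–0.25 µg/mL. MIC50 is the lowest concentration giving ≥50% growth inhibition. Three independent experiments in duplicate, median; fluconazole as reference.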

Candida albicans [7] = assay: Antibiofilm activity against Candida albicans PMC 1082 assessed as inhibition of mature biofilm formation by XTT reduction assay; type: functional; in short: as §2
Candida albicans [8] = assay: Antibiofilm activity against Candida albicans PMC 1082 assessed as inhibition of biofilm formation by XTT reduction assay; type: functional; in short: as §2
Candida albicans [9] = assay: Antifungal activity against planktonic form of Candida albicans PMC 1082 by broth microdilution method; type: organism-based; details: in vitro; in short: as §3
Candida albicans [10] = assay: Antibiofilm activity against Candida albicans ATCC 10261 assessed as inhibition of mature biofilm formation by XTT reduction assay; type: functional; in short: as §2
Candida albicans [11] = assay: Antibiofilm activity against Candida albicans ATCC 10261 assessed as inhibition of biofilm formation by XTT reduction assay; type: functional; in short: as §2
Candida albicans [12] = assay: Antifungal activity against planktonic form of Candida albicans ATCC 10261 by broth microdilution method; type: organism-based; details: in vitro; in short: as §3
[13] = Toxicity in Galleria mellonella larvae assessed as larval survival at 500 ug/ml after 24 hrs relative to control
In short: (§4)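 Ten healthy larvae per group, stored at 15°C in the dark. Each got a 20 µL injection into the haemocoel via the last left proleg, with compound freshly made in sterile water containing <1% v/v DMSO. Larvae were incubated at 30°C and survival scored every 24 h; death was no movement on stimulation plus cuticle discolouration. Controls were untreated, pierced-only and vehicle. Mean % survival of two independent experiments.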

[14] = Toxicity in Galleria mellonella larvae assessed as larval survival at 100 ug/ml after 24 hrs relative to control; in short: as §4
[15] = Toxicity in Galleria mellonella larvae assessed as larval survival at 50 ug/ml after 24 hrs relative to control; in short: as §4
[16] = Toxicity in Galleria mellonella larvae assessed as larval survival at 10 ug/ml after 24 hrs relative to control; in short: as §4
[17] = Toxicity in Galleria mellonella larvae assessed as larval survival at 5 ug/ml after 24 hrs relative to control; in short: as §4
[18] = Toxicity in Galleria mellonella larvae assessed as larval survival at 500 ug/ml after 48 hrs relative to control; in short: as §4
[19] = Toxicity in Galleria mellonella larvae assessed as larval survival at 100 ug/ml after 48 hrs relative to control; in short: as §4
[20] = Toxicity in Galleria mellonella larvae assessed as larval survival at 50 ug/ml after 48 hrs relative to control; in short: as §4
[21] = Toxicity in Galleria mellonella larvae assessed as larval survival at 10 ug/ml after 48 hrs relative to control; in short: as §4
[22] = Toxicity in Galleria mellonella larvae assessed as larval survival at 5 ug/ml after 48 hrs relative to control; in short: as §4
[23] = Toxicity in Galleria mellonella larvae assessed as larval survival at 500 ug/ml after 72 hrs relative to control; in short: as §4
[24] = Toxicity in Galleria mellonella larvae assessed as larval survival at 100 ug/ml after 72 hrs relative to control; in short: as §4
[25] = Toxicity in Galleria mellonella larvae assessed as larval survival at 50 ug/ml after 72 hrs relative to control; in short: as §4
[26] = Toxicity in Galleria mellonella larvae assessed as larval survival at 10 ug/ml after 72 hrs relative to control; in short: as §4
[27] = Toxicity in Galleria mellonella larvae assessed as larval survival at 5 ug/ml after 72 hrs relative to control; in short: as §4

Row | SMILES | MBIC50 (Candida albicans [1]) | MBIC50 (Candida albicans [2]) | MIC50 (Candida albicans [3]) | MBIC50 (Candida albicans [4]) | MBIC50 (Candida albicans [5]) | MIC50 (Candida albicans [6]) | MBIC50 (Candida albicans [7]) | MBIC50 (Candida albicans [8]) | MIC50 (Candida albicans [9]) | MBIC50 (Candida albicans [10]) | MBIC50 (Candida albicans [11]) | MIC50 (Candida albicans [12]) | survival at 24 h [13] | survival at 24 h [14] | survival at 24 h [15] | survival at 24 h [16] | survival at 24 h [17] | survival at 48 h [18] | survival at 48 h [19] | survival at 48 h [20] | also measured
1 | CN(C)c1ccc(CNCCc2c[nH]c3ccccc23)cc1 | 16 µg/mL | 32 µg/mL | > 128 µg/mL |  |  |  |  |  |  |  |  |  |  |  |  |  |  |  |  |  | 
2 | c1ccc2cc(CNCCc3c[nH]c4ccccc34)ccc2c1 | 2 µg/mL | 8 µg/mL | 16 µg/mL (≈ 53.3 µM) | 2 µg/mL | 8 µg/mL | 128 µg/mL (≈ 426 µM) | 2 µg/mL | 8 µg/mL | 32 µg/mL (≈ 107 µM) | 8 µg/mL | 8 µg/mL | 32 µg/mL (≈ 107 µM) | 100% | 100% | 90% | 100% | 100% | 100% | 100% | 90% | survival at 48 h [21]: 100%; survival at 48 h [22]: 100%; survival at 72 h [23]: 100%; survival at 72 h [24]: 100%; survival at 72 h [25]: 90%; survival at 72 h [26]: 100%; survival at 72 h [27]: 100%
3 | O=[N+]([O-])c1ccc(CNCCc2c[nH]c3ccccc23)cc1 | 32 µg/mL | 32 µg/mL | > 128 µg/mL |  |  |  |  |  |  |  |  |  |  |  |  |  |  |  |  |  | 
4 | c1ccc(CNCCc2c[nH]c3ccccc23)cc1 | 32 µg/mL | 32 µg/mL | > 128 µg/mL |  |  |  |  |  |  |  |  |  |  |  |  |  |  |  |  |  | 
5 | O=[N+]([O-])c1ccc(/C=C/CNCCc2c[nH]c3ccccc23)cc1 | >128 µg/mL | 8 µg/mL | > 128 µg/mL |  |  |  |  |  |  |  |  |  |  |  |  |  |  |  |  |  | 
6 | O=C(NCCc1c[nH]c2ccccc12)c1ccccn1 | 32 µg/mL | 32 µg/mL | > 128 µg/mL |  |  |  |  |  |  |  |  |  |  |  |  |  |  |  |  |  | 
7 | O=C(NCCc1c[nH]c2ccccc12)c1ccc([N+](=O)[O-])o1 | 16 µg/mL | 128 µg/mL | > 128 µg/mL |  |  |  |  |  |  |  |  |  |  |  |  |  |  |  |  |  | 
8 | Brc1ccc(CNCCc2c[nH]c3ccccc23)cc1 | 8 µg/mL | 8 µg/mL | 64 µg/mL (≈ 194 µM) | 2 µg/mL | 8 µg/mL | 16 µg/mL (≈ 48.6 µM) | 4 µg/mL | 8 µg/mL | 32 µg/mL (≈ 97.2 µM) | 8 µg/mL | 8 µg/mL | 32 µg/mL (≈ 97.2 µM) | 100% | 100% | 100% | 100% | 100% | 100% | 100% | 100% | survival at 48 h [21]: 100%; survival at 48 h [22]: 100%; survival at 72 h [23]: 100%; survival at 72 h [24]: 100%; survival at 72 h [25]: 100%; survival at 72 h [26]: 100%; survival at 72 h [27]: 100%
9 | C(=C\c1ccccc1)/CNCCc1c[nH]c2ccccc12 | 64 µg/mL | 8 µg/mL | 64 µg/mL (≈ 232 µM) |  |  |  |  |  |  |  |  |  |  |  |  |  |  |  |  |  | 
10 | O=[N+]([O-])c1ccc(N2CCN(Cc3c[nH]c4ccccc34)CC2)cc1 | 4 µg/mL | >128 µg/mL | > 128 µg/mL | 2 µg/mL | 32 µg/mL | > 256 µg/mL | 2 µg/mL | 32 µg/mL | > 256 µg/mL | 8 µg/mL | 32 µg/mL | > 256 µg/mL | 100% | 100% | 100% | 100% | 100% | 100% | 100% | 100% | survival at 48 h [21]: 100%; survival at 48 h [22]: 100%; survival at 72 h [23]: 100%; survival at 72 h [24]: 100%; survival at 72 h [25]: 100%; survival at 72 h [26]: 100%; survival at 72 h [27]: 100%
